Data from paper PMC4931877 (The Journal of Pharmacology and Experimental Therapeutics, 2016).
Like-named read-outs stand apart in the source and are kept apart here.

Columns and labels:
[1] = SAD study safety and tolerability; format: in vivo, human
How it was run: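 Single-dose subjects, placebo-controlled and double-blind, were assessed by vital signs, physical examination, 12-lead ECG and clinical laboratory tests. AEs were spontaneously reported or elicited, and their onset, duration, intensity, seriousness, relatedness and action taken were recorded. AEs were tabulated by MedDRA 12.1 system organ class and preferred term.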

[2] = test system: brain and CSF Aβ42 and Aβ40; settings: rats; ref Toyn et al., 2016; cited from earlier work
[3] = test system: brain Aβ42; set-up: species or system human; settings: single 900-mg dose
[4] = test system: CSF Aβ peptides; assay: SAD study pharmacodynamic effects on CSF Aβ peptides; format: in vivo, human
How it was run: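 After a single oral dose, CSF was drawn by lumbar cannulation at −1 to 24 h postdose, with predose samples taken at 7–10 AM, and stored at −80°C in polypropylene. Aβ38/40/42 and total Aβ were measured by MSD immunoassay and Aβ37 by 6E10 sandwich immunoassay, in duplicate. Other Aβ fragments were measured by LC-MS/MS (LLOQ 30 pg/ml).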

[5] = SAD study plasma pharmacokinetics; format: in vivo, human; settings: for Cmax / AUC(0-t) / AUC(0-inf) / half-life: human, plasma, oral; for Cmax: Cmax GM (CV%); for AUC(0-t): AUC0–t GM (CV%); for AUC(0-inf): AUC0–∞ GM (CV%)
How it was run: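 Young subjects (8 per panel, 3:1 active:placebo) received single oral 10–1200 mg doses as solution or capsule; elderly subjects received 900 mg. Panel 4 was dosed fasted, after a high-fat meal, or 2 h after 40 mg famotidine. Plasma drug was measured by validated LC-MS/MS with noncompartmental analysis.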

[6] = test system: brain and CSF Aβ42 and Aβ40; settings: dogs; ref Toyn et al., 2016; cited from earlier work
[7] = target: CYP3A4 (Homo sapiens, UniProt P08684); assay: Preclinical CYP3A4 time-dependent inhibition, induction and metabolism; format: in vitro ADME
Chain of CYP3A4 (P08684 whole entry): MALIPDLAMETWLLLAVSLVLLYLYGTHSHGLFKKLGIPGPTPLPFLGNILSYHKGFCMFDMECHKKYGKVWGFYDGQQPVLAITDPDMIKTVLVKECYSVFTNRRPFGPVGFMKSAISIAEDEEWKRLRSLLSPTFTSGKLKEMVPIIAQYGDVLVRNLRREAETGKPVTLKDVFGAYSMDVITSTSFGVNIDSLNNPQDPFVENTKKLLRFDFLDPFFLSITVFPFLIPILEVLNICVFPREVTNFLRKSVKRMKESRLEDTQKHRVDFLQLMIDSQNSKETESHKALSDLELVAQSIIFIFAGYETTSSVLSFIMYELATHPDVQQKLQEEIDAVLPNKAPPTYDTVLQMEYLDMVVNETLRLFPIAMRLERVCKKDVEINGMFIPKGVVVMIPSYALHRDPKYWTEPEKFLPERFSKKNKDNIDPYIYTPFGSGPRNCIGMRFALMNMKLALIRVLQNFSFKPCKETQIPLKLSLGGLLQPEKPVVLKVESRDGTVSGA

[8] = SAD study CSF pharmacokinetics; format: in vivo, human
How it was run: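 In panel 9, 15 healthy subjects received a single 900-mg dose or placebo (2:1) in the fasted state. CSF was drawn by lumbar cannulation at −1, 0, 2, 4, 6, 8, 12, 15, 18 and 24 h postdose, using polypropylene ware and a pump without a filter. Samples were stored at −80°C, and drug was measured by validated LC-MS/MS.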

[9] = test system: CSF Aβ42; assay: Indirect-response simulation of CSF Aβ42 lowering from MAD exposure-response; set-up: species or system human; settings: MAD exposure-response model, Fig. 3F
[10] = target: T1, UGT1A1 (Homo sapiens, UniProt P22309); assay: UGT1A1 inhibition; format: biochemical
T1 sequence (P22309 26-533): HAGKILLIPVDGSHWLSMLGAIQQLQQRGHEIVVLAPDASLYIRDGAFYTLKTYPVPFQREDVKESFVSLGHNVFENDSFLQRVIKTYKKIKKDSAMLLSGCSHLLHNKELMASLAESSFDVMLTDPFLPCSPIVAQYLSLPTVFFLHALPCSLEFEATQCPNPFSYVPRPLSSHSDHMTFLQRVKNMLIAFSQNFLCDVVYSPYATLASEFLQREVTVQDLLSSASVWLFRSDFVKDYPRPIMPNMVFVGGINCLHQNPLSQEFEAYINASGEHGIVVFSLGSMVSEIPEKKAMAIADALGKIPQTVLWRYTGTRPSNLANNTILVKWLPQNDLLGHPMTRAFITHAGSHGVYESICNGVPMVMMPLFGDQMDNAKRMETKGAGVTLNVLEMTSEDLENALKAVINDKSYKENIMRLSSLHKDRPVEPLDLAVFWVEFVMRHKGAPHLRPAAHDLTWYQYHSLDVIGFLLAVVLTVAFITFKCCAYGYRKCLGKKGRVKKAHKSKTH

[11] = SAD panel 4, 2 hours after 40 mg famotidine
[12] = both, 300 mg, SAD panel 4, 300 mg, fasted
[13] = both, 900 mg, SAD panel 8, 900 mg, elderly

In the case of `CNc1nc(Nc2ccc(-n3cnc(C)n3)c(OC)c2)nc2c1CC[C@H]2c1ccc(F)cc1` [BMS-932481, (S)-7-(4-fluorophenyl)-N2-(3-methoxy-4-(3-methyl-1H-1,2,4-triazol-1-yl)phenyl)-N4-methyl-6,7-dihydro-5H-cyclopenta[d]pyrimidine-2,4-diamine], the “findings on ECG parameters” value [1] is reported as “no clinical relevant findings”, the AEs ([1]; 10 mg) is reported as 3 (50.0) n (%) and the Deaths ([1]; 10 mg) is reported as 0 n (%). For the same molecule, the “Discontinuation due to AEs” value ([1]; 10 mg) was 0 n (%), the “Drug-related AEs” value ([1]; 10 mg) was 0 n (%) and the SAEs ([1]; 10 mg) was 0 n (%). The AEs ([1]; 30 mg) was 2 (33.3) n (%), the Deaths ([1]; 30 mg) was 0 n (%) and the “Discontinuation due to AEs” value ([1]; 30 mg) was 0 n (%). For the same molecule, the “Drug-related AEs” value ([1]; 30 mg) was 0 n (%), the SAEs ([1]; 30 mg) was 0 n (%) and the AEs ([1]; 100 mg) was 1 (16.7) n (%). For the same molecule, the Deaths ([1]; 100 mg) was 0 n (%), the “Discontinuation due to AEs” value ([1]; 100 mg) was 0 n (%) and the “Drug-related AEs” value ([1]; 100 mg) was 0 n (%). The SAEs ([1]; 100 mg) was 0 n (%), the AEs ([1]; 300 mg P2 (cross-over phase 2)) was 0 n (%) and the Deaths ([1]; 300 mg P2 (cross-over phase 2)) was 0 n (%). The “Discontinuation due to AEs” value ([1]; 300 mg P2 (cross-over phase 2)) was 0 n (%), the “Drug-related AEs” value ([1]; 300 mg P2 (cross-over phase 2)) was 0 n (%) and the SAEs ([1]; 300 mg P2 (cross-over phase 2)) was 0 n (%). For the same molecule, the AEs ([1]; 300 mg P3 (cross-over phase 3)) was 1 (16.7) n (%), the Deaths ([1]; 300 mg P3 (cross-over phase 3)) was 0 n (%) and the “Discontinuation due to AEs” value ([1]; 300 mg P3 (cross-over phase 3)) was 0 n (%). For the same molecule, the “Drug-related AEs” value ([1]; 300 mg P3 (cross-over phase 3)) was 0 n (%), the SAEs ([1]; 300 mg P3 (cross-over phase 3)) was 0 n (%) and the AEs ([1]; 300 mg P (cross-over phase 1)) was 0 n (%). For the same molecule, the Deaths ([1]; 300 mg P (cross-over phase 1)) was 0 n (%), the “Discontinuation due to AEs” value ([1]; 300 mg P (cross-over phase 1)) was 0 n (%) and the “Drug-related AEs” value ([1]; 300 mg P (cross-over phase 1)) was 0 n (%). For the same molecule, the SAEs ([1]; 300 mg P (cross-over phase 1)) was 0 n (%), the AEs ([1]; 600 mg) was 0 n (%) and the Deaths ([1]; 600 mg) was 0 n (%). For the same molecule, the “Discontinuation due to AEs” value ([1]; 600 mg) was 0 n (%), the “Drug-related AEs” value ([1]; 600 mg) was 0 n (%) and the SAEs ([1]; 600 mg) was 0 n (%). For the same molecule, the AEs ([1]; 900 mg) was 3 (50.0) n (%), the Deaths ([1]; 900 mg) was 0 n (%) and the “Discontinuation due to AEs” value ([1]; 900 mg) was 0 n (%). The “Drug-related AEs” value ([1]; 900 mg) was 1 (16.7) n (%), the SAEs ([1]; 900 mg) was 0 n (%) and the Deaths ([1]; 900 mg C (CSF panel)) was 0 n (%). For the same molecule, the “Discontinuation due to AEs” value ([1]; 900 mg C (CSF panel)) was 0 n (%), the “Drug-related AEs” value ([1]; 900 mg C (CSF panel)) was 1 (10.0) n (%) and the SAEs ([1]; 900 mg C (CSF panel)) was 0 n (%). The AEs ([1]; 900 mg El (elderly)) was 0 n (%), the Deaths ([1]; 900 mg El (elderly)) was 0 n (%) and the “Discontinuation due to AEs” value ([1]; 900 mg El (elderly)) was 0 n (%). For the same molecule, the “Drug-related AEs” value ([1]; 900 mg El (elderly)) was 0 n (%), the SAEs ([1]; 900 mg El (elderly)) was 0 n (%) and the AEs ([1]; 1200 mg) was 0 n (%). The Deaths ([1]; 1200 mg) was 0 n (%), the “Discontinuation due to AEs” value ([1]; 1200 mg) was 0 n (%) and the “Drug-related AEs” value ([1]; 1200 mg) was 0 n (%). The SAEs ([1]; 1200 mg) was 0 n (%), the “tolerability after a single dose” value ([1]; 10 to 1200 mg, healthy subjects) was “generally well tolerated” and the AEs ([1]; all treated) was 17 (27.9) n (%). For the same molecule, the Deaths ([1]; all treated) was 0 n (%), the “Discontinuation due to AEs” value ([1]; all treated) was 0 n (%) and the “Drug-related AEs” value ([1]; all treated) was 2 (3.3) n (%). For the same molecule, the SAEs ([1]; all treated) was 0 n (%), the “participants with drug-related AEs” value ([1]; two participants) was 3.3% and the “Aβ42 and Aβ40 lowering in both the brain and CSF” value [2] was “dose-dependent”. The “projected reduction of CSF Aβ42 from baseline” value [3] was at least 50%, the “effect on CSF Aβ39” value [4] was “appeared to lower” and the “effect on shorter CSF fragments Aβ14, Aβ15, and Aβ34” value [4] was “no effect”. For the same molecule, the “degree of CSFAβ42 lowering, elderly versus young” value ([4]; largely due to higher exposures in elderly) was “greater in elderly than in young”, the “higher Cmax in elderly than normal healthy young” value ([5]; 900 mg single dose, range 3.4–4.3) was 3.8 fold and the Between-subjects variability ([5]; SAD) was 27%–83. For the same molecule, the “increase of AUC with famotidine (change in gastric pH)” value [5, 11] was “approximately 15%”, the “increase of Cmax with famotidine (change in gastric pH)” value [5, 11] was 60% and the Cmax ([5]; both, 10 mg, SAD panel 1, 10 mg single dose) was 11 ng/mL. For the same molecule, the Cmax ([5]; both, 30 mg, SAD panel 2, 30 mg single dose) was 49 ng/mL, the AUC(0-t) [5, 12] was 8570 ng·h/mL and the AUC(0-inf) [5, 12] was 8750 ng·h/mL. For the same molecule, the Cmax [5, 12] was 325 ng/mL, the half-life ([5]; both, 300 mg, t1/2 Mean (S.D.), SAD panel 4, 300 mg, fasted) was 20 h and the AUC(0-t) [5, 13] was 134000 ng·h/mL. It also gave an AUC(0-inf) [5, 13] of 156000 ng·h/mL, a Cmax [5, 13] of 2870 ng/mL and a half-life ([5]; both, mean terminal half-life, SAD, healthy young participants) of 16 to 32 h. It also gave an AUC(0-t) ([5]; 900 mg, SAD panel 9, 900 mg) of 42600 ng·h/mL, a Cmax ([5]; 900 mg, SAD panel 9, 900 mg) of 876 ng/mL and a half-life ([5]; 900 mg, t1/2 Mean (S.D.), SAD panel 9, 900 mg) of 32 h. The “dose proportionality of plasma exposure” value ([5]; single dose, 10 to 1200 mg, healthy young volunteers) was “dose proportional”, the “Aβ42 and Aβ40 lowering in both the brain and CSF” value [6] was “dose-dependent” and the metabolizing enzyme [7] was “primarily metabolized by CYP3A4”. For the same molecule, the KI (inactivation) ([7]; human) was 82.5 µM, the “induction of CYP3A4 enzyme activity” value ([7]; preclinical) was “weak inducer” and the “Tmax Median (Minimum–Maximum)” value ([8]; SAD panel 9, 900 mg) was 6 (4–18) h. The AUC(0-t) ([8]; human, oral, 900 mg) was 97 ng·h/mL, the Cmax ([8]; human, oral, 900 mg) was 6.5 ng/mL and the Kp ([8]; human, oral, 900 mg) was under 0.01. For the same molecule, the Tmax ([8]; human, oral, 900 mg) was 6 h, the “decrease of CSF Aβ42 levels within exposures free of liver toxicity findings” value [9] was at most 25% and the IC50 [10] was 1.34 µM.
